# Active and inactive are the calls of the source. The calls are words filed in the database; no cut-off is given here.
# Assays:
# [1] = test system: Plasmodium falciparum; assay: Antiplasmodial activity against chloroquine-susceptible Plasmodium falciparum K2 infected in human erythrocytes assessed as inhibition of [3H]hypoxanthine uptake after 48 hrs; type: functional, organism-based
# How it was run: (§1)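 Strains were cultured in A-positive human blood in RPMI 1640 with 10% human serum, 25 mM HEPES and 25 mM NaHCO3, under 10% O2/5% CO2/85% N2 at 37 °C. Microtests used 0.5% parasitemia and 1.5% hematocrit. Tritiated hypoxanthine (1 μCi/well) was added at time zero, then 48 h incubation, freeze-thaw, harvest and scintillation counting. IC50 was taken by nonlinear regression against drug-free controls.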
# [2] = test system: Plasmodium falciparum; assay: Antiplasmodial activity against chloroquine-resistant Plasmodium falciparum Dd2 infected in human erythrocytes assessed as inhibition of [3H]hypoxanthine uptake after 48 hrs; type: functional, organism-based
# How it was run: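 Ring-stage infected erythrocytes (0.5% parasitemia, 2.5% hematocrit) exposed to compounds 48 h, then radioactive hypoxanthine 24 h; radioactivity in precipitable material taken as proliferation index for IC50.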
# [3] = test system: Plasmodium falciparum; assay: Antiplasmodial activity against chloroquine-susceptible Plasmodium falciparum Voll infected in human erythrocytes assessed as inhibition of [3H]hypoxanthine uptake after 48 hrs; type: functional, organism-based; how it was run: as §1
# [4] = test system: Nucleic Acid; assay: Binding affinity to pUC18 DNA containing 50% AT assessed as maximum melting temperature at 1 uM by spectrophotometry analysis; type: nucleic-acid assay
# How it was run: (§2)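 Drug at 1 μM was mixed with DNA at 15 μM base pairs (15:1 bp:drug) in TE with 5 mM NaCl. Absorbance at 260 nm was recorded from 30-97 °C at 0.5 °C/min, with readings every 0.5 °C. Curves were normalized, smoothed and differentiated. Tmmax = derivative peak maximum; Tmint = middle of the integrated area; Tm1/2 = middle of the peak at half height.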
# [5] = test system: Plasmodium falciparum; assay: Antiplasmodial activity against chloroquine-susceptible Plasmodium falciparum 8425 infected in human erythrocytes assessed as inhibition of [3H]hypoxanthine uptake after 48 hrs; type: functional, organism-based; how it was run: as §1
# [6] = test system: Nucleic Acid; assay: Binding affinity to pUC18 DNA containing 50% AT assessed as middle of the integrated surface melting temperature at 1 uM by spectrophotometry analysis; type: nucleic-acid assay; how it was run: as §2
# [7] = test system: Plasmodium falciparum; assay: Antiplasmodial activity against chloroquine-susceptible Plasmodium falciparum L1 infected in human erythrocytes assessed as inhibition of [3H]hypoxanthine uptake after 48 hrs; type: functional, organism-based; how it was run: as §1
# [8] = test system: Plasmodium falciparum; assay: Antiplasmodial activity against chloroquine-susceptible Plasmodium falciparum NF54 infected in human erythrocytes assessed as inhibition of [3H]hypoxanthine uptake after 48 hrs; type: functional, organism-based
# How it was run: (§3)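 Asynchronous ring-stage cultures in human A Rh+ erythrocytes (RPMI 1640, HEPES, NaHCO3, hypoxanthine, 0.5% Albumax II, 5% CO2, 37 C), 1% parasitemia; top final drug concentration 30 μM. After 24 h, [3H]-hypoxanthine (0.2 μCi/well) added, further 48 h incubation; plates freeze-thawed, harvested, uptake counted; IC50 calculated.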
# [9] = test system: Nucleic Acid; assay: Binding affinity to polydAdT DNA containing 100% AT assessed as middle of the peak at half height melting temperature at 1 uM by spectrophotometry analysis; type: nucleic-acid assay; how it was run: as §2
# [10] = test system: Nucleic Acid; assay: Binding affinity to polydAdT DNA containing 100% AT assessed as middle of the integrated surface melting temperature at 1 uM by spectrophotometry analysis; type: nucleic-acid assay; how it was run: as §2
# [11] = test system: Plasmodium falciparum; assay: Antiplasmodial activity against chloroquine-susceptible Plasmodium falciparum PA infected in human erythrocytes assessed as inhibition of [3H]hypoxanthine uptake after 48 hrs; type: functional, organism-based; how it was run: as §1
# [12] = target: Nucleic Acid; assay: Binding affinity to pUC18 DNA at pH 7.5 by UV-Vis spectrophotometry analysis; type: nucleic-acid assay
# How it was run: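 A 10 μM drug solution was titrated at room temperature with linearized pUC18 DNA (50% AT), 0.1-50 μM base pairs final. Buffer was TE (10 mM Tris-HCl, 0.1 mM EDTA) with 5 mM NaCl, ionic strength 12 mM. UV-Vis absorption spectra were recorded at 220-380 nm. Kd = DNA concentration at which half the drug is bound.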
# [13] = test system: Plasmodium falciparum; assay: Antiplasmodial activity against chloroquine, pyrimethamine, cycloguanil-resistant Plasmodium falciparum K1 infected in human erythrocytes assessed as inhibition of [3H]hypoxanthine uptake after 48 hrs; type: functional, organism-based; how it was run: as §3
# [14] = test system: Plasmodium falciparum; assay: Antiplasmodial activity against chloroquine-susceptible Plasmodium falciparum FCM29 infected in human erythrocytes assessed as inhibition of [3H]hypoxanthine uptake after 48 hrs; type: functional, organism-based; how it was run: as §1
# [15] = test system: Plasmodium falciparum; assay: Antiplasmodial activity against chloroquine-susceptible Plasmodium falciparum 3D7 infected in human erythrocytes assessed as inhibition of [3H]hypoxanthine uptake after 48 hrs; type: functional, organism-based
# How it was run: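 Culture in RPMI 1640 with 10% human serum, 25 mM HEPES, 25 mM NaHCO3, A-positive blood, 10% O2/5% CO2/85% N2, 37 C. Isotopic microtest: 0.5% parasitemia, 1.5% hematocrit, 1 μCi tritiated hypoxanthine at time zero, 48 h; freeze-thaw lysis, filter harvest, scintillation count. IC50 = 50% uptake versus drug-free control, nonlinear regression of log dose-response curves.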
# [16] = test system: Plasmodium falciparum; assay: Antiplasmodial activity against chloroquine-susceptible Plasmodium falciparum FCR3 infected in human erythrocytes assessed as inhibition of [3H]hypoxanthine uptake after 48 hrs; type: functional, organism-based; how it was run: as §1
# [17] = test system: NCH89; assay: Antiproliferative activity against human carmustine-resistant NCH-89 cells assessed as BrdU incorporation after 48 hrs; type: functional, cell-based; conditions: NCH89, 48 h
# How it was run: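 NCH89 glioblastoma cells were seeded at 7 × 10^3 cells/well in replicate wells for 24 h. Compound was then added at 0.1-100 μM. After 48 h, BrdU was added at 100 μM final, and incorporation was detected with a BrdU labeling/detection kit.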
# [18] = test system: Nucleic Acid; assay: Binding affinity to polydAdT DNA containing 100% AT assessed as maximum melting temperature at 1 uM by spectrophotometry analysis; type: nucleic-acid assay; how it was run: as §2
# [19] = test system: Plasmodium falciparum; assay: Antiplasmodial activity against chloroquine-susceptible Plasmodium falciparum W2 infected in human erythrocytes assessed as inhibition of [3H]hypoxanthine uptake after 48 hrs; type: functional, organism-based; how it was run: as §1
# [20] = target: Nucleic Acid; assay: Binding affinity to pUC18 DNA at pH 7.5 by spectrofluorimetry analysis; type: nucleic-acid assay
# How it was run: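 A 1-10 μM drug solution was titrated at room temperature with linearized pUC18 DNA (50% AT), 0.1-50 μM base pairs final, in TE buffer with 5 mM NaCl (ionic strength 12 mM). Fluorescence used excitation at 320 nm and emission at 340-500 nm, corrected for buffer and instrument response. Kd = DNA concentration giving half-bound drug.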
# [21] = test system: Nucleic Acid; assay: Binding affinity to pUC18 DNA containing 50% AT assessed as middle of the peak at half height melting temperature at 1 uM by spectrophotometry analysis; type: nucleic-acid assay; how it was run: as §2
# [22] = test system: Plasmodium falciparum; assay: Antiplasmodial activity against chloroquine-susceptible Plasmodium falciparum D6 infected in human erythrocytes assessed as inhibition of [3H]hypoxanthine uptake after 48 hrs; type: functional, organism-based; how it was run: as §1
# [23] = test system: Plasmodium falciparum; assay: Antiplasmodial activity against chloroquine-susceptible Plasmodium falciparum K14 infected in human erythrocytes assessed as inhibition of [3H]hypoxanthine uptake after 48 hrs; type: functional, organism-based; how it was run: as §1
# [24] = test system: Plasmodium falciparum; assay: Antiplasmodial activity against chloroquine-susceptible Plasmodium falciparum Bres infected in human erythrocytes assessed as inhibition of [3H]hypoxanthine uptake after 48 hrs; type: functional, organism-based; how it was run: as §1
# [25] = test system: MRC5; assay: Cytotoxicity against human MRC5 after 3 days; type: cell-based; conditions: MRC5, 72 h
# How it was run: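 MRC-5SV2 cells were grown in Earle's MEM with 5% FCSi and plated at about 10^4 cells/well. After 3 days of incubation, viability was read fluorimetrically with resazurin (ex 550/em 590 nm). Growth reduction was expressed relative to untreated control wells, and CC50 was derived.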
# [26] = test system: Plasmodium berghei; assay: Antiplasmodial activity against Plasmodium berghei ANKA infected in Swiss mice (Mus musculus) assessed as reduction of parasitaemia at 10 mg/kg, intraperitoneal every day for 4 days; type: functional; conditions: ip, 96 h
# [27] = test system: Mus musculus; assay: Toxicity in ip dosed Swiss mouse assessed as mortality at 50 mg/kg, ip; type: organism-based; design: dose 50 mg/kg, route intraperitoneal; conditions: in vivo
# How it was run: (§4)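 Peters 4-day suppressive test, P. berghei ANKA: 18-20 g mice infected iv with 2 × 10^6 parasitized red cells day 0; compounds freshly made in 10% DMSO in sterile PBS, given ip from 2 h postinfection and on days 1-3; daily dose 30 mg/kg or 50 mg/kg; deaths recorded.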
# [28] = test system: Plasmodium berghei; assay: Antiplasmodial activity against Plasmodium berghei ANKA infected in Swiss mice (Mus musculus) assessed as reduction of parasitaemia at 50 mg/kg, intraperitoneally daily for 4 days; type: functional, organism-based; design: dose 50 mg/kg
# How it was run: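 Swiss mice (18-20 g) infected intravenously on day 0 with 2 × 10^6 P. berghei ANKA parasitized red cells. Compound was freshly prepared in 10% DMSO in sterile PBS and given ip, first 2 h postinfection, then on days +1-3 (4-day suppressive test). On day +4, parasitemia was counted microscopically on Giemsa-stained tail-blood films.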
# [29] = test system: Mus musculus; assay: Toxicity in ip dosed Swiss mouse assessed as mortality at 30 mg/kg, ip; type: organism-based; design: dose 30 mg/kg, route intraperitoneal; conditions: in vivo; how it was run: as §4
compound,measurement,setting,value
CC(C)NCCNc1ccnc2cc(Cl)ccc12,IC50,[1],130 nM
same,IC90,[1],285 nM
same,IC50,[2],22.6 nM
same,IC50,[3],63.7 nM
same,IC90,[3],135 nM
same,Tm,[4],73 °C
same,IC50,[5],29 nM
same,IC90,[5],59.4 nM
same,Tm,[6],73.9 °C
same,IC50,[7],63.2 nM
same,IC90,[7],132 nM
same,IC50,[8],8.9 nM
same,Tm,[9],46.5 °C
same,Tm,[10],46.5 °C
same,IC50,[11],64 nM
same,IC90,[11],107 nM
same,Kd,[12],17500 nM
same,IC50,[13],47.4 nM
same,IC50,[14],239 nM
same,IC90,[14],369 nM
same,IC50,[15],35.2 nM
same,IC90,[15],65.6 nM
same,IC50,[16],86.1 nM
same,IC90,[16],164 nM
same,IC50,[17],30400 nM
same,Tm,[18],46.6 °C
same,IC50,[19],169 nM
same,IC90,[19],320 nM
same,Kd,[20],8000 nM
same,Tm,[21],74.5 °C
same,IC50,[22],35.6 nM
same,IC90,[22],67.8 nM
same,IC50,[23],171 nM
same,IC90,[23],316 nM
same,IC50,[24],129 nM
same,IC90,[24],218 nM
same,IC50,[25],64000 nM
CCN(CC)CCCC(C)Nc1ccnc2cc(Cl)ccc12 (stereo not drawn) [CHLOROQUINE],IC90,[1],912 nM
same,inhibition in vivo at 10 mg/kg,[26],98.9%
same,IC90,[3],316 nM
same,Tm,[4],73.2 °C
same,IC90,[5],59.2 nM
same,Tm,[6],73.7 °C
same,IC90,[7],418 nM
same,Tm,[9],47 °C
same,Tm,[10],46.6 °C
same,IC90,[11],483 nM
same,Kd,[12],7500 nM
same,IC90,[16],686 nM
same,IC50,[17],41200 nM
same,Tm,[18],46.9 °C
same,IC90,[19],693 nM
same,Kd,[20],9000 nM
same,Tm,[21],74.7 °C
same,IC90,[22],44.4 nM
same,IC90,[23],1130 nM
same,IC90,[24],614 nM
same,IC50,[25],64000 nM
Clc1ccc2c(NCCNC(CCN3CCCCC3)c3ccccc3)ccnc2c1 (stereo not drawn),IC50,[1],58.1 nM
same,IC90,[1],105 nM
same,Activity,[27],Toxic
same,IC50,[2],23.9 nM
same,IC50,[3],38.5 nM
same,IC90,[3],68.4 nM
same,Tm,[4],73 °C
same,IC50,[5],8 nM
same,IC90,[5],12.8 nM
same,Activity,[28],Active
same,Tm,[6],74.4 °C
same,IC50,[7],43.9 nM
same,IC90,[7],73.5 nM
same,IC50,[8],8.7 nM
same,Tm,[9],46.5 °C
same,Tm,[10],46.4 °C
same,IC50,[11],41.2 nM
same,IC90,[11],68.9 nM
same,Kd,[12],1000 nM
same,IC50,[13],32.6 nM
same,IC50,[14],135 nM
same,IC90,[14],296 nM
same,IC50,[15],9.9 nM
same,IC90,[15],15.8 nM
same,IC50,[16],44.2 nM
same,IC90,[16],73.1 nM
same,IC50,[17],5600 nM
same,Tm,[18],46 °C
same,IC50,[19],44 nM
same,IC90,[19],74.6 nM
same,Kd,[20],4000 nM
same,Tm,[21],75 °C
same,IC50,[22],10.9 nM
same,IC90,[22],16 nM
same,IC50,[23],76 nM
same,IC90,[23],205 nM
same,IC50,[24],46.5 nM
same,IC90,[24],76.7 nM
same,Activity,[29],Toxic
same,IC50,[25],8000 nM
